Data on 26 molecules can be found in ChEMBL document CHEMBL1135526, “Discovery of 2-phenylamino-imidazo[4,5-h]isoquinolin-9-ones: a new class of inhibitors of lck kinase” (J Med Chem, 2002).

The target in assay [1] is Tyrosine-protein kinase Lck (Homo sapiens, UniProt P06239). Kind of assay: Inhibitory activity against recombinant human p56 Lck tyrosine kinase.
The subject of assay [2] is Jurkat. Kind of assay: Inhibition of calcium release in Jurkat cells. In kind it is functional, cell-based. Conditions: Homo sapiens. Put shortly:
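Jurkat cells were washed, loaded with Fluo-3 (2 μM final), then held in HBSS with Ca/Mg, HEPES, probenecid and 1% FBS at pH 7.4, giving 3 × 10⁵ cells/mL final. Compound was added for 15 min at room temperature. Anti-CD3 (clone X35, 0.25 μg/mL final) was then added and fluorescence followed for 13 min. EC50 is the mean of ≥2 experiments in duplicate ± SD.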

A short description of assay [3]: Inhibition of Extracellular signal-regulated kinase (Erk) - No inhibition at 100 ug/mL.
For assay [4], the target named is cAMP-dependent protein kinase (PKA) (Homo sapiens) (UniProt P22694+P17612+P22612). Put plainly: Inhibition of Protein kinase A (PKA) - No inhibition at 500 uM. Type of assay: protein assay.
In assay [5] the target is MAP kinase p38 (Homo sapiens) (UniProt O15264+Q15759+Q16539+P53778). Put plainly: Inhibition of Mitogen-activated protein kinase p38 - No inhibition at 10 ug/mL. In kind it is protein assay.
In assay [6] the target is T1, Tyrosine-protein kinase ZAP-70 (Homo sapiens, UniProt P43403).
T1 sequence (P43403 whole entry): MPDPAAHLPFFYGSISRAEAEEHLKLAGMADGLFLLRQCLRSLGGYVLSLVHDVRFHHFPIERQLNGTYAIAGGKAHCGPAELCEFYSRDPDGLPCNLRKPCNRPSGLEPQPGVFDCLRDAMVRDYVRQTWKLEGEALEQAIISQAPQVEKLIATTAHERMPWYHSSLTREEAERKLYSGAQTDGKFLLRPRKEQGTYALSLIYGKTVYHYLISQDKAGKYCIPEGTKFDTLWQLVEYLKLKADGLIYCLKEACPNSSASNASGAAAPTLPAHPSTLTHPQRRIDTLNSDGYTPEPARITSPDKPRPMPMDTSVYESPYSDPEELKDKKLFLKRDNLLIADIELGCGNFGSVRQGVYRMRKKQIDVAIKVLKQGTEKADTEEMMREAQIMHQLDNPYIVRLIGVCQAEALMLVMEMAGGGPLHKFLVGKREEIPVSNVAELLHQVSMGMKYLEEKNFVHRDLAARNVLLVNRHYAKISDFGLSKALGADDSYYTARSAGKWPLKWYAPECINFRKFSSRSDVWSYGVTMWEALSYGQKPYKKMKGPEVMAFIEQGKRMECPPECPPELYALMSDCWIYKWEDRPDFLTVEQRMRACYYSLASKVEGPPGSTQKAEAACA
Put plainly: Inhibition of Zeta-chain (TCR) associated protein kinase 70 kDa (ZAP70) with 1 uM ATP. An outline of the steps:
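Radiometric kinase assay with enzyme amount set to give a linear response over the reaction period. ATP at 1 μM final with γ³³P-ATP at 20 Ci/mmol. Compounds from 5 mg/mL DMSO stock, final 200 to 1 μg/mL for IC50. Reactions started with enzyme, run 60 min at 30 °C, stopped with TCA/pyrophosphate, filter-harvested, and counted by scintillation.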

Assay [7] concerns the target Tyrosine-protein kinase SYK (Homo sapiens, UniProt P43405). Put plainly: Inhibition of Syk tyrosine kinase. Put shortly: (§1)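 Enzyme amount for each kinase chosen to give a linear response over the whole reaction period. Inhibition was read as IC50 or as the highest concentration tested.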
Assay [8] addresses Epidermal growth factor receptor (Homo sapiens, UniProt P00533). Kind of assay: Inhibition of Epidermal growth factor receptor.
Assay [9] concerns the target Proto-oncogene tyrosine-protein kinase Src (Homo sapiens, UniProt P12931). Put plainly: Inhibition of c-SRC with 1 uM ATP. Put shortly:
as §1

Calls of active or inactive are those of the source. The calls are words filed in the database; no cut-off is given here.

Tyrosine-protein kinase Lck, sequence (P06239 whole entry): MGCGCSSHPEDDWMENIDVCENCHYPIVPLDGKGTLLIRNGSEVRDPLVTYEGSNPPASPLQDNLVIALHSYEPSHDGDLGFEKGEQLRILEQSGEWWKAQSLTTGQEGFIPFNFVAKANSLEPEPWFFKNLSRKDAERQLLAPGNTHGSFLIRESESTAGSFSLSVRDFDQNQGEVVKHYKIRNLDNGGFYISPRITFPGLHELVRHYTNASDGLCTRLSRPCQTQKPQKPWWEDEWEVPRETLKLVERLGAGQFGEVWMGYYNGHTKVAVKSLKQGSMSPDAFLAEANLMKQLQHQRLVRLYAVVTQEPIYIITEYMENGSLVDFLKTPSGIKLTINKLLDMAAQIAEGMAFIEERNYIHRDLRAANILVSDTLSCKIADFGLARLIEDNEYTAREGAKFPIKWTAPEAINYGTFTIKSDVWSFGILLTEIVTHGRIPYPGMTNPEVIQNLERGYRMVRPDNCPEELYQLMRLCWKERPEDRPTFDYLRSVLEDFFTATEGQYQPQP
Epidermal growth factor receptor, sequence (P00533 whole entry): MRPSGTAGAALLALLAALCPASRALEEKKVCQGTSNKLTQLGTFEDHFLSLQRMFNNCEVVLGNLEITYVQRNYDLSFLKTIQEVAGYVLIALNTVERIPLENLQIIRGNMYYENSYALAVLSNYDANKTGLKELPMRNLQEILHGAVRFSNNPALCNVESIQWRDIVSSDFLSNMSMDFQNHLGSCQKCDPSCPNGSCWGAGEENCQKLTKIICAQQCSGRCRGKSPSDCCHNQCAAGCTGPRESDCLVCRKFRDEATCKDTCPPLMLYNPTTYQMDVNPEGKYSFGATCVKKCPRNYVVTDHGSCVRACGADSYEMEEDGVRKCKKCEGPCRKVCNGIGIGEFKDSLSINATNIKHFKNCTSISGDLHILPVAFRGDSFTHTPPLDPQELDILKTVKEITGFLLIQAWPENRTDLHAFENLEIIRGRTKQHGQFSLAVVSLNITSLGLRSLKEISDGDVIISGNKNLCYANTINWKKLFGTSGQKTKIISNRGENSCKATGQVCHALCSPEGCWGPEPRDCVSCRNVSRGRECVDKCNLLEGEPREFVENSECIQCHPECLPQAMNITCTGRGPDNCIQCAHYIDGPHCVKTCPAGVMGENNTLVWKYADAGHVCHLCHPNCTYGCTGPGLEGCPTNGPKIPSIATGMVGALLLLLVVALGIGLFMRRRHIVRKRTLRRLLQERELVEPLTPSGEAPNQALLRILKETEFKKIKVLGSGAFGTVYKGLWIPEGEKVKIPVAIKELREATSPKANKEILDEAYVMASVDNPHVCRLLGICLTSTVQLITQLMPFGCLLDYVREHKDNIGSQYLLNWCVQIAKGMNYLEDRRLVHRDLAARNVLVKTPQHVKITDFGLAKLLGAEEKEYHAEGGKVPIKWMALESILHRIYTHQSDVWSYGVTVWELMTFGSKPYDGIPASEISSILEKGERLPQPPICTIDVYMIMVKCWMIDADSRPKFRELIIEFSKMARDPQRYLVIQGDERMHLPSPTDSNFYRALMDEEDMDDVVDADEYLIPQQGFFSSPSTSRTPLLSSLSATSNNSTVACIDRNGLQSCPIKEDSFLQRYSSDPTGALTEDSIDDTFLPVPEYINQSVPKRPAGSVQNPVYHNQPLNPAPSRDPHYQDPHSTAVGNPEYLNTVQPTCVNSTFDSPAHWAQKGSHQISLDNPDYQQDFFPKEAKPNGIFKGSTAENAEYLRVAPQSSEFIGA
Proto-oncogene tyrosine-protein kinase Src, sequence (P12931 2-536 limits assumed): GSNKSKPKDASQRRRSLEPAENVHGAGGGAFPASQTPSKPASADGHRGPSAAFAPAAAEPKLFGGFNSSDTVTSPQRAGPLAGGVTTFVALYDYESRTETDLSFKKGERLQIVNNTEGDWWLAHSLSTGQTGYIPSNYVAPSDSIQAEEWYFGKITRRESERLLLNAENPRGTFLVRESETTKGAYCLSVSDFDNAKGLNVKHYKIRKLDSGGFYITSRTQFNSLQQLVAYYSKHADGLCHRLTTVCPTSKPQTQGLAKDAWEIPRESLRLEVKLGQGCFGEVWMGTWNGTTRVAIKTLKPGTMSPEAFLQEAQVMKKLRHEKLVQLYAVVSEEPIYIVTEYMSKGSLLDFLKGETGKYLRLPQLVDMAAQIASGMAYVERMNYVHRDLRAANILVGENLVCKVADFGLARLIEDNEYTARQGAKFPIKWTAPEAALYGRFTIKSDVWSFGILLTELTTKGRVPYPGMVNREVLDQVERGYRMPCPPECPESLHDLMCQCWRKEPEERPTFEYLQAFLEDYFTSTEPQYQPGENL

As usually defined, the IC50 is the concentration at which inhibition is half-maximal. Take `CC(C)CC1(C)C(=O)NC(=O)c2c1ccc1nc(Nc3c(Cl)cccc3Cl)[nH]c21` (stereo not drawn): the concentration for half-maximal inhibition (IC50) in assay [1] came to 5100 nM.

Broadly, the EC50 is the concentration needed to bring the measured effect to its halfway point. As for `CC1(C)C(=O)NC(=O)c2c1ccc1nc(Nc3c(Br)cc(Br)cc3Br)[nH]c21`, in assay [2], the EC50 was 7300 nM. In addition, the IC50 in [1] was determined as 600 nM.

`Cc1cccc(C)c1Nc1nc2ccc3c(c2[nH]1)C(=O)NC(=O)C3(C)C`: in assay [2], the EC50 was determined as 4600 nM. In addition, the 50% inhibitory concentration (IC50) in assay [1] stood at 460 nM.

As to `CC1(C)C(=O)NC(=O)c2c1ccc1[nH]c(Nc3c(F)cccc3F)nc21`, in assay [1], the IC50 was found to be 11000 nM.

As for `CC1(C)C(=O)NC(=O)c2c1ccc1[nH]c(Nc3c(Cl)c(Cl)cc(Cl)c3Cl)nc21`, in assay [1], the IC50 was more than 40000 nM.

As for `CC1(C)C(=O)NC(=O)c2c1ccc1[nH]c(Cc3c(Cl)cccc3Cl)nc21`, the IC50 in [1] was 9600 nM.

Consider `Cc1cccc(Cl)c1Nc1nc2c(ccc3c(C)c(C)nc(O)c32)[nH]1`, for which, in assay [2], the EC50 worked out at 340 nM. Further, the IC50 in [1] was 27 nM.

Take `CCC1(CC)C(=O)NC(=O)c2c1ccc1[nH]c(Nc3c(Cl)cccc3Cl)nc21`: the IC50 in [1] came out at 5900 nM.

As to `Cc1[nH]c(=O)c2c(ccc3[nH]c(Nc4ccccc4Cl)nc32)c1C`, the concentration for half-maximal inhibition (IC50) in [1] was determined as 150 nM.

As to `CC1(C)CNC(=O)c2c1ccc1nc(Nc3c(Cl)cccc3Cl)[nH]c21`, the concentration giving a half-maximal response (EC50) in assay [2] is 5200 nM. The IC50 in assay [1] worked out at 1100 nM.

Take `CC1(C)C(=O)NC(=O)c2c1ccc1nc(Nc3c(Cl)cccc3Cl)[nH]c21`: the EC50 in [2] is 9700 nM. The IC50 in assay [1] is 460 nM.

Regarding `CC1(C)CNCc2c1ccc1[nH]c(Nc3c(Cl)cccc3Cl)nc21`, in assay [1], the IC50 is more than 40000 nM.

`CC1(C)C(=O)NC(=O)c2c1ccc1nc(Nc3ccc(Cl)cc3Cl)[nH]c21`: in assay [1], the 50% inhibitory concentration (IC50) is more than 40000 nM.

For the molecule `Cc1cccc(Cl)c1Nc1nc2c3c(ccc2[nH]1)C(C)(C)C(=O)NC3=O`, the concentration giving a half-maximal response (EC50) in assay [2] was 2900 nM. In addition, in [1], the IC50 came to 770 nM.

On to `CN1C(=O)c2c(ccc3nc(Nc4c(Cl)cccc4Cl)[nH]c23)C(C)(C)C1=O`, for which the IC50 in [1] was found to be 9600 nM.

On to `CCc1cccc(CC)c1Nc1nc2ccc3c(c2[nH]1)C(=O)NC(=O)C3(C)C`, for which the IC50 in [1] is more than 40000 nM.

For the molecule `Cn1c(Nc2c(Cl)cccc2Cl)nc2c3c(ccc21)C(C)(C)C(=O)NC3=O`, the concentration for half-maximal inhibition (IC50) in assay [1] is 2500 nM.

`CN(c1nc2c3c(ccc2[nH]1)C(C)(C)C(=O)NC3=O)c1c(Cl)cccc1Cl`: the IC50 in assay [1] was determined as 2500 nM.

As to `Cc1nc(O)c2c(ccc3[nH]c(Nc4c(Br)cc(Br)cc4Br)nc32)c1C`, the EC50 in [2] was 610 nM. Also, the half-inhibitory concentration (IC50) in [1] worked out at 25 nM.

Consider `CC1(C)C(=O)NC(=O)c2c1ccc1nc(Nc3ccccc3Cl)[nH]c21`, for which, in assay [1], the IC50 was more than 40000 nM.

Regarding `Cc1nc(O)c2c(ccc3[nH]c(Nc4c(Cl)cccc4Cl)nc32)c1C`, the NI entry in assay [3], in assay [4] and in [5] was “inactive” throughout. Moreover, the concentration for a half-maximal effect (EC50) in assay [2] was determined as 190 nM.

On to `CC1(C)C(=O)NC(=O)c2c1ccc1[nH]c(Nc3c(Cl)cc(Cl)cc3Cl)nc21`, for which, in assay [2], the half-maximal effective concentration (EC50) was determined as 4300 nM. Besides, the IC50 in assay [1] stood at 730 nM.

With `Cc1nc(O)c2c(ccc3[nH]c(Nc4c(Cl)cc(Cl)cc4Cl)nc32)c1C`, in assay [2], the concentration giving a half-maximal response (EC50) is 420 nM. For the same molecule, the IC50 in [1] was 18 nM.

Regarding `Cc1[nH]c(=O)c2c(ccc3nc(Nc4c(Cl)cccc4Cl)[nH]c32)c1C`, the 50% inhibitory concentration (IC50) is 80000 nM in [6]; more than 100000 nM in assay [7]; 100000 nM in [8]; 12 nM in [9]; 26 nM in assay [1].

Regarding `O=C1NCCc2ccc3[nH]c(Nc4c(Cl)cccc4Cl)nc3c21`, the EC50 in assay [2] was 1800 nM. In addition, in [1], the IC50 turned out to be 380 nM.

As for `CC1(C)C(=O)NC(=O)c2c1ccc1nc(Nc3ccc(Cl)cc3)[nH]c21`, the IC50 in assay [1] was more than 40000 nM.
